Screening data: PubChem BioAssay, several laboratories
An excerpt weighted towards active compounds, which were near 2.1% of everything screened.
Scp1 inh – inhibitors of human Scp-1 phosphatase; Recombinant Scp1, phosphopeptide, malachite green phosphate absorbance; inhibition, % at 20 µM; 340,000 compounds, 0.88% hits; AID 493091;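 active = inhibition above about 50% at 20 µM, limit read from the data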;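 also: plate controls were DMSO wells with enzyme for no effect and wells lacking enzyme for full effect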
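Test system: SCP-1 phosphatase catalytic domain, residues 76-261; measured by: colorimetric phosphate reagent with accelerator and stabiliser, absorbance at 630 nm; timing: enzyme reaction 45 min at room temperature, colour 5 min, stabilisation 30 min; also added: Phosphorylated 17-residue peptide substrate; compound dosing: one concentration, 20 µM, with 1.0% DMSO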
STEP block – inhibitors of human striatal-enriched phosphatase STEP; AID 588621; recombinant STEP, OMFP fluorogenic substrate, fluorescence; 360,000 compounds, 0.25% hits; inhibition, % at 20 µM; P54829;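 active = inhibition at 20 µM, scaled per plate between control wells, above about 37%, limit read from the data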;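 also: 0% = DMSO with enzyme and substrate and 100% = substrate only without enzyme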
Target sequence (P54829 whole entry, looked up): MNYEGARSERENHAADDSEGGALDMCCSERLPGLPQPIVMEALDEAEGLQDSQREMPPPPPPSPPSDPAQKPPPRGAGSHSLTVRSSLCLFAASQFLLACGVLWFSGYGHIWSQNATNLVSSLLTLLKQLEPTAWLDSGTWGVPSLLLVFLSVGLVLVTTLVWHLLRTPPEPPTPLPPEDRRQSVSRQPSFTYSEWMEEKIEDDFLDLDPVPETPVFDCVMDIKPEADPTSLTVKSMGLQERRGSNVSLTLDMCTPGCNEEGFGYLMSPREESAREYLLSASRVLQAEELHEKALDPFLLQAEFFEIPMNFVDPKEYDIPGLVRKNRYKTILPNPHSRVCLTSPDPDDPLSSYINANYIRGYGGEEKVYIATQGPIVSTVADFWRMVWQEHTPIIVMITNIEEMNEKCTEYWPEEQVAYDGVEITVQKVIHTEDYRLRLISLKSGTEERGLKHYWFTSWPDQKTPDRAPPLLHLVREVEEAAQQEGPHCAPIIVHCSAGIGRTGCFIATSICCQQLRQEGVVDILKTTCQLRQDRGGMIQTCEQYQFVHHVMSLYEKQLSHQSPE
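System: isolated STEP enzyme; schedule: 20 min enzyme reaction at room temperature, protected from light; medium: Bis-Tris buffer pH 6.0, 2.5 mM DTT, 0.005% Tween 20; signal: fluorescence, 480/540 nm; dosing: single compound dose of 20 µM, 1% DMSO final; also added: OMFP substrate, 25 µM final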
GRK2 inh – blocks RNA aptamer binding to human GRK2. P25098. inhibition of aptamer binding, % at 10 µM. AID 488847. bead flow cytometry, FAM-aptamer displacement from GRK2. 330,000 compounds, 0.59% hits;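 active = inhibition of aptamer binding above 40%, roughly 3 SD of noise, on plates passing a quality check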;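 also: median bead fluorescence of bound FAM aptamer so fluorescent compounds give negative values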
LMPTP inh – blocks human LMPTP phosphatase; P24666; recombinant LMPTP-A, OMFP fluorogenic substrate, fluorescence intensity; inhibition, % at 20 µM; 360,000 compounds, 0.22% hits;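 active = compounds that cut the enzyme signal by at least half of the control window in the single-dose screen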;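 also: plate controls were DMSO wells with enzyme plus substrate for no effect and substrate without enzyme for full effect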
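Test system – LMPTP-A enzyme · Amount – LMPTP-A at 0.625 nM final in the reaction · Buffer or medium – Bis-Tris pH 6.0, DTT, detergent · Reagent – OMFP 400 µM · Doses – single 20 µM dose · Schedule – reaction 50 min, room temperature, dark · Detection – fluorescence intensity of OMFP turnover product · Evaluation – percent inhibition versus substrate-only and uninhibited controls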
SUMO1 PPI mod – alters human SUMO1 binding to SIM partners. P63165. 360,000 compounds, 0.33% hits. inhibition, % at 20 µM. SUMO1 binding to a labelled peptide, TR-FRET, 1 h; in the data active = inhibition above about 37%
Target sequence (P63165 whole entry, looked up): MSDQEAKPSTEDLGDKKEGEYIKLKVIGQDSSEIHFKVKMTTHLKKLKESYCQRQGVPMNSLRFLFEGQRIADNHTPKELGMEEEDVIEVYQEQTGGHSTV
DNMT1 inh – DNMT1 (human) enzyme inhibition; P26358; DNMT1 molecular beacon, Hinp1I cleavage, fluorescence; inhibition (reported as % activation of signal), % at 10 µM; 360,000 compounds, 0.83% hits; AID 588458; in the data active = inhibition above about 50%
DNMT1 interf DR – beacon fluorescence artifact, dose response counter-screen; 200 tested, under 10 active; IC50, µM; shares compounds with DNMT1 inh; molecular beacon fluorescence, spectral interference counter-screen; call rule not given here
DNMT1 confirm – confirmation of human DNMT1 inhibitors; inhibition, % at 10 µM; 2,300 compounds, 8% hits; shares compounds with DNMT1 inh; DNMT1 molecular beacon HinP1I cleavage, fluorescence;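 active = average inhibition of at least 30% in the single-concentration confirmation test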
DNMT1 interf – shows spectral interference in the DNMT1 beacon assay. shares compounds with DNMT1 inh. DNMT1 molecular beacon spectral interference counterscreen, fluorescence 485/520. activation (fluorescence interference), % at 10 µM. 2,300 compounds, 1% hits. AID 602387;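 active = activation of at least 30% at 10 µM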;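 also: DNMT1 catalytic domain with a HinP1I cleavage step and a FAM/dabcyl DNA beacon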
Active calls of the source: *.

`Cc1cccc(NC(=O)CCS(=O)(=O)c2ccc(Br)cc2)c1` gave Scp1 inh -10, STEP block -1, GRK2 inh 3, LMPTP inh 1, SUMO1 PPI mod 4 and DNMT1 inh -1.
Screening COc1ccccc1CNC(=O)C1CCCN(S(=O)(=O)c2cccc3nonc23)C1 (stereo not drawn) returned Scp1 inh -1, STEP block -2, GRK2 inh 1, LMPTP inh -1, SUMO1 PPI mod -30 and DNMT1 inh -1.
Screening COc1ccc(NC(=O)CSc2ccc3c4c(cccc24)C(=O)c2ccccc2-3)cc1 returned Scp1 inh -7, STEP block 0, GRK2 inh 0, LMPTP inh 3, SUMO1 PPI mod -10, DNMT1 inh 61*, DNMT1 confirm 5 and DNMT1 interf 1.
Cc1cc(C)c(C)c(S(=O)(=O)NC(C)C(=O)O)c1C (stereo not drawn) was read as Scp1 inh 3, STEP block 1, GRK2 inh 2, LMPTP inh -2, SUMO1 PPI mod -1 and DNMT1 inh -1.
CC(=O)c1cccc(NC(=O)CN2C(=O)C3C4C=CC(C4)C3C2=O)c1 (stereo not drawn) was read as Scp1 inh 0, STEP block -3, GRK2 inh 0, LMPTP inh 0, SUMO1 PPI mod -2, DNMT1 inh 50*, DNMT1 confirm 1 and DNMT1 interf 1.
CCn1c2ccccc2c2cc(CN3CCN(S(=O)(=O)Cc4ccccc4)CC3)ccc21 was read as Scp1 inh 2, STEP block 4, GRK2 inh 0, LMPTP inh 7, SUMO1 PPI mod -3, DNMT1 inh 60*, DNMT1 confirm 1 and DNMT1 interf 3.
Screening C1CCc2c(nc3nnnn3c2NCC2CC2)C1 returned Scp1 inh -8, STEP block 7, GRK2 inh 1, LMPTP inh 0, SUMO1 PPI mod 5 and DNMT1 inh 0.
`Cn1c(CSCc2ccc(F)cc2)nnc1SCC(=O)Nc1nccs1` gave Scp1 inh -2, STEP block -5, GRK2 inh 2, LMPTP inh -2, SUMO1 PPI mod 0 and DNMT1 inh 3.
For CC(C)n1c(=S)[nH]c2scc(-c3cccs3)c2c1=O the results were Scp1 inh 45, STEP block 3, GRK2 inh 1, LMPTP inh 15, SUMO1 PPI mod -1, DNMT1 inh 80*, DNMT1 confirm 14 and DNMT1 interf -1.
Screening O=C(O)C1CSC(c2ccco2)N1 (stereo not drawn) returned Scp1 inh 67*, STEP block 32, GRK2 inh 0, LMPTP inh 58*, SUMO1 PPI mod 23, DNMT1 inh 97*, DNMT1 confirm 17 and DNMT1 interf -4.
O=C(O)CCCNc1ccc([N+](=O)[O-])c(NCCCC(=O)O)n1 was read as Scp1 inh 7, STEP block 2, GRK2 inh 0, LMPTP inh -1, SUMO1 PPI mod -9 and DNMT1 inh 4.
`CCn1nnnc1SCC(=O)Nc1nc(C)c(C)s1` gave Scp1 inh 8, STEP block 1, GRK2 inh 4, LMPTP inh 0, SUMO1 PPI mod 0 and DNMT1 inh 0.
`COc1cc(CNc2ncnc3c2ncn3[C@H]2CN(Cc3ccc(Cl)cc3)C[C@@H](CO)O2)cc(OC)c1OC` gave STEP block -4, LMPTP inh -1, SUMO1 PPI mod 3 and DNMT1 inh 0.
`CCOC(=O)C1CCN(c2c(NCCCN3CCCCC3)c(=O)c2=O)CC1` gave Scp1 inh -7, STEP block 3, GRK2 inh 0, LMPTP inh 0, SUMO1 PPI mod -2, DNMT1 inh 93*, DNMT1 confirm 4 and DNMT1 interf 2.
COc1ccc(Br)cc1CN(C)C(=O)c1ccccc1OCc1c(C)noc1C was read as Scp1 inh -2, STEP block 1, GRK2 inh 2, LMPTP inh -1, SUMO1 PPI mod 4 and DNMT1 inh -1.
Screening C=C(C)C(=O)N1CCN(C(=O)C(=C)C)c2ccccc21 returned Scp1 inh -2, STEP block -2, LMPTP inh -1, SUMO1 PPI mod 1 and DNMT1 inh 4.
`Cc1nn(-c2cccc(Cl)c2)c(Cl)c1/C=N/NC(=O)c1cccs1` gave Scp1 inh -2, STEP block -5, GRK2 inh 0, LMPTP inh 13, SUMO1 PPI mod 6, DNMT1 inh 72*, DNMT1 confirm 5 and DNMT1 interf -1.
For CCOC(=O)c1nn(-c2ccc(F)cc2)c(=O)cc1OCC(=O)Nc1ccc(OCC)cc1 the results were Scp1 inh -1, STEP block 7, GRK2 inh 0, LMPTP inh 1, SUMO1 PPI mod 36, DNMT1 inh 69*, DNMT1 interf DR >99, DNMT1 confirm 80* and DNMT1 interf -1.
`COCCC(=O)Nc1c(-c2ccccc2)c2cc(Br)ccc2[nH]c1=O` gave Scp1 inh -4, STEP block -2, GRK2 inh 1, LMPTP inh -1, SUMO1 PPI mod 6 and DNMT1 inh -2.
Screening Cn1nc(C(F)(F)F)c(C(=O)Nc2ccc(F)cc2F)c1Oc1cccc(Cl)c1 returned Scp1 inh -4, STEP block -2, GRK2 inh 0, LMPTP inh 2, SUMO1 PPI mod 6 and DNMT1 inh 3.
Cc1ccc(CNC(=O)c2nnn(CC(=O)Nc3cccc(C)c3C)c2N)cc1 was read as Scp1 inh -3, STEP block 0, GRK2 inh 0, LMPTP inh 23, SUMO1 PPI mod 2, DNMT1 inh 61*, DNMT1 confirm 12 and DNMT1 interf -3.
`Cc1nnc(NC(=O)CCS(=O)(=O)Cc2ccccc2)s1` gave Scp1 inh -4, STEP block 5, GRK2 inh 0, LMPTP inh 0, SUMO1 PPI mod -4 and DNMT1 inh 2.
For Cc1c(C(=O)O)cccc1-n1c(C)cc(/C=N/Nc2ccc([N+](=O)[O-])cn2)c1C the results were Scp1 inh 1, STEP block 2, GRK2 inh 0, LMPTP inh 4, SUMO1 PPI mod -17 and DNMT1 inh 5.
Screening Cc1ccc(C(=O)Cn2c(C)cc(C)c(C#N)c2=O)cc1 returned Scp1 inh -1, STEP block 0, GRK2 inh 0, LMPTP inh 0, SUMO1 PPI mod 0 and DNMT1 inh -4.
